Source: ChEMBL document CHEMBL1649480, “Farnesol-induced apoptosis in Candida albicans” (2009)
Calls of active or inactive are those of the source. The rule behind the calls is not given here.

Columns and labels:
Candida albicans [1] = assay: Upregulation of Mitochondrial 2-enoyl thioester reductase expression in Candida albicans SC5314 at 200 uM after 24 hrs by MALDI-TOF MS; type: functional, organism-based
In short: (§1)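 SC5314 grown overnight at 30°C, 120 rpm, in yeast nitrogen base (pH 7.0) with 50 mM glucose. Cells were washed in PBS and adjusted to OD600 0.1, then treated 24 h with farnesol from a methanol dilution; controls received methanol. Proteomes of treated and untreated cells were compared by 2-D SDS-PAGE and MALDI-TOF MS, with ProFound searches of the NCBI nonredundant database. Spots changed at least 1.5-fold in three independent experiments were counted.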

Candida albicans [2] = assay: Upregulation of Heat shock protein 90 expression in Candida albicans SC5314 at 200 uM after 24 hrs by MALDI-TOF MS; type: functional, organism-based
In short: (§2)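 Overnight YNB-glucose SC5314 culture, PBS-washed, adjusted to OD600 0.1 and treated 24 h with 40 or 200 μM farnesol (methanol in controls). Proteomes were compared with untreated cells by 2D SDS-PAGE and MALDI-TOF MS, searched against NCBI nonredundant database. Spots were counted as changed at ≥1.5-fold in three independent experiments.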

Candida albicans [3] = assay: Upregulation of Pyruvate decarboxylase expression in Candida albicans SC5314 at 40 uM after 24 hrs by MALDI-TOF MS; type: functional, organism-based; in short: as §1
Candida albicans [4] = assay: Induction of apoptosis in Candida albicans SC5314 at 100 uM after 24 hrs by TUNEL assay; type: functional
In short: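 After 24 h in farnesol (40, 100, 200 μM), cells were PBS-washed, fixed in 4% paraformaldehyde (pH 7.4) 1 h at 20°C, and permeabilized 2 min on ice. They were labeled with 9:1 label:enzyme TUNEL mix 1 h at 37°C in the dark and examined by fluorescence microscopy at 515–565 nm. Flow cytometry counted % positive of 30,000 gated cells, gates set by no-enzyme and DNase-treated controls.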

Candida albicans [5] = assay: Increase in MCA1 expression in Candida albicans SC5314 at 10 mM after 4 hrs by quantitative PCR analysis
Candida albicans [6] = assay: Upregulation of Putative Rho protein GDP dissociation factor expression in Candida albicans SC5314 at 200 uM after 24 hrs by MALDI-TOF MS; type: functional, organism-based; in short: as §1
Candida albicans [7] = assay: Downregulation of Phosphoglycerate mutase expression in Candida albicans SC5314 at 40 uM after 24 hrs by MALDI-TOF MS; type: functional, organism-based; in short: as §2
Candida albicans [8] = assay: Upregulation of Manganese superoxide dismutase expression in Candida albicans SC5314 at 200 uM after 24 hrs by MALDI-TOF MS; type: functional, organism-based; in short: as §1
Candida albicans [9] = assay: Induction of apoptosis in Candida albicans SC5314 assessed as activation of caspase activity at 40 uM after 3 hrs by Fluorescence analysis; type: functional
In short: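 Active caspases in farnesol-exposed cells (40, 100, 200 μM; methanol control, H2O2 positive control) were detected with a FLICA kit per manufacturer. Cells were examined by confocal microscopy, with green-fluorescing cells counted as caspase-positive and unstained cells as nonapoptotic. Percentage of positive cells was recorded.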

Candida albicans [10] = assay: Induction of apoptosis in Candida albicans SC5314 assessed as activation of caspase activity at 100 uM after 3 hrs by Fluorescence analysis; type: functional
In short: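 SC5314 grown overnight at 30°C (120 rpm) in yeast nitrogen base pH 7.0 with 50 mM glucose, PBS-washed, set to OD600 0.1, then exposed to farnesol (40, 100, 200 μM; methanol diluent). Active caspases detected in situ with a FLICA kit per the manufacturer; green cells imaged by confocal microscopy (Cy2/Cy3). Controls: methanol vehicle and hydrogen peroxide. Done on three or more occasions.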

Candida albicans [11] = assay: Induction of apoptosis in Candida albicans SC5314 assessed as cell death level at 100 uM after 3 hrs by Fluorescence analysis; type: functional
In short: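 Washed, OD600 0.1 SC5314 cells (overnight culture at 30°C in YNB pH 7.0 with 50 mM glucose) exposed 3 h to farnesol, with methanol vehicle and H2O2 controls. Stained 30 min in the dark with a mix of dichlorodihydrofluorescein diacetate, propidium iodide and calcofluor white, then PBS-washed. Confocal imaging; red propidium iodide-stained cells scored as a percentage of all cells.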

Candida albicans [12] = assay: Upregulation of NADH-cytochrome b5 reductase expression in Candida albicans SC5314 at 200 uM after 24 hrs by MALDI-TOF MS; type: functional, organism-based; in short: as §1

Question: How did the Activity (Candida albicans [1]) turn out when `CC(C)=CCC/C(C)=C/CC/C(C)=C/CO` [FARNESOL] was run?
Answer: Active

Question: And the Activity (Candida albicans [2])?
Answer: Active

Question: And the Activity (Candida albicans [3])?
Answer: Active

Question: What about the Activity (Candida albicans [4]) of the same molecule?
Answer: 10.2%

Question: And the Activity (Candida albicans [5])?
Answer: Active

Question: What about the Activity (Candida albicans [6]) of the same molecule?
Answer: Active

Question: And the Activity (Candida albicans [7])?
Answer: Active

Question: What about the Activity (Candida albicans [8]) of the same molecule?
Answer: Active

Question: And the Activity (Candida albicans [9])?
Answer: 5%

Question: What about the Activity (Candida albicans [10]) of the same molecule?
Answer: 13%

Question: What about the Activity (Candida albicans [11]) of the same molecule?
Answer: 20%

Question: And the Activity (Candida albicans [12])?
Answer: Active
